In ChEMBL document CHEMBL3352013, “The design and synthesis of potent and selective inhibitors of Trypanosoma brucei glycogen synthase kinase 3 for the treatment of human african trypanosomiasis” (J Med Chem, 2014):
pEC50, pIC50: −log10 of the molar value.

What was measured:
[1] = Inhibition of Trypanosoma brucei GSK3 using biotinylated GSP2 substrate by flashplate assay
In short: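 Radiometric Flashplate assay: 2.5 nM TbGSK3 short, 1 μM biotinylated GSP2, 1 μM ATP plus [γ-33P]-ATP. 10-point titration 30 μM to 0.3 nM final, 1% DMSO. IC50 averaged over two or more experiments; standard GW8510 used for reproducibility (MSR).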

[2] = target: Glycogen synthase kinase-3 (Homo sapiens, UniProt P49840+P49841); test: Inhibition of human GSK3 using biotinylated GSP2 substrate by flashplate assay; format: protein assay
[3] = Selectivity ratio, ratio of IC50 for human GSK3 to IC50 Trypanosoma brucei GSK3
CDK2/Cyclin A2 = CDK2/Cyclin A2 (Homo sapiens, UniProt P24941); test: Inhibition of human CDK2/cyclin A using Biotin-C6-PKTPKKAKKL substrate; format: protein-complex assay
[4] = Selectivity ratio, ratio of IC50 for human CDK2/cyclin A to IC50 for Trypanosoma brucei GSK3
[5] = system: Trypanosoma brucei brucei; test: Trypanocidal activity against bloodstream stage of Trypanosoma brucei brucei assessed as inhibition of proliferation after 72 hrs; format: functional, organism-based
In short: (§1)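 Resazurin viability assay: 2 × 10³ cells/well (MRC5 in MEM + 10% FBS; bloodstream-form T. b. brucei in appropriate medium), compounds 50 μM to 0.5 nM, 37 °C, 5% CO₂ for 69 h, then resazurin 50 μM final for further 4 h; fluorescence read. Concentration giving 50% growth inhibition over 72 h; average of two or more experiments.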

MRC5 = test: Cytotoxicity against human MRC5 cells assessed as growth inhibition after 72 hrs; format: cell-based; settings: MRC5, 72 h; in short: as §1

Structure (SMILES) | IC50 [2] | Ratio IC50 [3] | pIC50 (CDK2/Cyclin A2) | Ratio IC50 [4] | pIC50 [1] | pEC50 [5] | pEC50 (MRC5)
COc1cccc(OC)c1C(=O)Nc1c[nH]nc1C(=O)NN1CCOCC1 | 450 nM | 5.6 | < 5.00 | > 120 | 7.09 | 4.30 | < 4.30
CCCCCNC(=O)c1n[nH]cc1NC(=O)c1c(OC)cccc1OC | 100 nM | – | 5.32 | 4800 | 9.00 | 5.14 | < 4.30
COc1cccc(OC)c1C(=O)Nc1c[nH]nc1C(=O)NCCN1CCCC1 | 660 nM | 2.1 | < 5.00 | > 31 | 6.49 | < 4.30 | < 4.30
CO[C@H]1CC[C@H](NC(=O)c2n[nH]cc2NC(=O)c2ccc(N3CCN(C)CC3)cc2)CC1 | < 5 nM | – | 6.00 | 14 | 7.15 | 5.70 | 4.70
COc1cccc(OC)c1C(=O)Nc1c[nH]nc1C(=O)NC1CCC(C)CC1 (mixture of isomers) | – | – | < 5.32 | 4800 | 9.00 | 5.17 | 4.35
COc1cccc(OC)c1C(=O)Nc1c[nH]nc1C(=O)O | > 10000 nM | – | < 5.00 | – | < 4.30 | < 4.30 | < 4.30
COc1cccc(OC)c1C(=O)Nc1c[nH]nc1C(=O)NC1CCC1 | 80 nM | 10 | 5.62 | 300 | 8.10 | 4.92 | < 4.30
COc1cccc(OC)c1C(=O)Nc1c[nH]nc1C(=O)Nc1ccccn1 | 940 nM | 2.9 | < 5.00 | > 31 | 6.49 | < 4.30 | < 4.30
COc1cccc(OC)c1C(=O)Nc1c[nH]nc1C(=O)NCc1ccccn1 | 320 nM | 21 | < 5.00 | > 670 | 7.82 | 4.70 | < 4.30
COc1cccc(OC)c1C(=O)Nc1c[nH]nc1C(=O)NCC1CCCCC1 | – | – | – | – | 9.00 | 5.11 | < 4.30
COc1cccc(OC)c1C(=O)Nc1c[nH]nc1C(=O)NC1CC2CCC1C2 (stereo not given) | – | – | < 5.00 | > 560 | 7.74 | 4.80 | < 4.30
COc1cccc(OC)c1C(=O)Nc1c[nH]nc1C(=O)NC1CC1 | 220 nM | 18 | < 5.00 | – | 7.92 | 4.72 | < 4.30
CO[C@H]1CC[C@H](NC(=O)c2n[nH]cc2NC(=O)Cc2ccccc2F)CC1 | 140 nM | 0.35 | 6.09 | 2.1 | 6.41 | 4.64 | < 4.30
CO[C@H]1CC[C@H](NC(=O)c2n[nH]cc2NC(=O)c2c(C)nc3ccccn23)CC1 | 42 nM | 0.42 | 5.66 | 22 | 7.00 | 5.54 | 4.47
COc1cccc(OC)c1C(=O)Nc1c[nH]nc1C(=O)NCCCN(C)C | 470 nM | 1.4 | < 5.00 | > 30 | 6.48 | < 4.30 | < 4.30
CO[C@H]1CC[C@H](NC(=O)c2n[nH]cc2NC(=O)c2ccccc2Nc2ccccc2)CC1 | 20 nM | 1.8 | – | – | 7.96 | 5.36 | 4.46
CO[C@H]1CC[C@H](NC(=O)c2n[nH]cc2NC(=O)c2ncoc2-c2ccccc2)CC1 | 5 nM | 0.0058 | 4.66 | 24 | 6.04 | < 4.30 | 4.55
CO[C@H]1CC[C@H](NC(=O)c2n[nH]cc2NC(=O)c2ccccc2Nc2cccc(C)c2C)CC1 | 30 nM | 0.45 | – | – | 7.18 | 5.24 | 4.80
COc1cccc(OC)c1C(=O)Nc1c[nH]nc1C(=O)NCCCOC(C)C | – | – | < 5.00 | > 10000 | 9.00 | 5.18 | < 4.30
CO[C@H]1CC[C@H](NC(=O)c2n[nH]cc2NC(=O)c2cc3ccccc3o2)CC1 | < 5 nM | – | – | – | 7.89 | 5.92 | 6.10

Continued by rising pIC50 (CDK2/Cyclin A2), values first:

IC50 [2] | Ratio IC50 [3] | pIC50 (CDK2/Cyclin A2) | Ratio IC50 [4] | Structure (SMILES) | pIC50 [1] | pEC50 [5] | pEC50 (MRC5)
< 5 nM | – | 6.20 | 11 | CO[C@H]1CC[C@H](NC(=O)c2n[nH]cc2NC(=O)c2cc(Cl)cc(Cl)c2)CC1 | 7.24 | 5.02 | 4.89
8 nM | 0.0012 | 6.42 | 0.55 | CO[C@H]1CC[C@H](NC(=O)c2n[nH]cc2NC(=O)C2CCOCC2)CC1 | 6.16 | 4.49 | < 4.30
< 5 nM | – | 6.57 | 17 | CO[C@H]1CC[C@H](NC(=O)c2n[nH]cc2NC(=O)c2ccc(OC(F)F)cc2)CC1 | 7.80 | 5.96 | 5.60
< 5 nM | – | 6.66 | 4.2 | CO[C@H]1CC[C@H](NC(=O)c2n[nH]cc2NC(=O)c2ccc(F)cc2F)CC1 | 7.28 | 5.42 | 4.96
< 5 nM | – | 6.82 | 1.6 | CO[C@H]1CC[C@H](NC(=O)c2n[nH]cc2NC(=O)c2cnc3ccccn23)CC1 | 7.03 | 5.59 | 5.23
< 5 nM | – | 6.89 | 6.8 | CO[C@H]1CC[C@H](NC(=O)c2n[nH]cc2NC(=O)c2ccc(N3CCCC3)cc2)CC1 | 7.72 | 5.57 | < 4.30
< 13 nM | – | 7.00 | 5.6 | CO[C@H]1CC[C@H](NC(=O)c2n[nH]cc2NC(=O)c2ccccc2C(F)(F)F)CC1 | 7.74 | 5.64 | 5.48
< 13 nM | – | 7.00 | 25 | COc1ccccc1C(=O)Nc1c[nH]nc1C(=O)N[C@H]1CC[C@H](OC)CC1 | 8.40 | 6.05 | 5.82
< 5 nM | – | 7.08 | 3.5 | CO[C@H]1CC[C@H](NC(=O)c2n[nH]cc2NC(=O)c2cc(F)cc(F)c2)CC1 | 7.62 | 5.59 | 6.22
< 5 nM | – | 7.38 | 0.67 | CO[C@H]1CC[C@H](NC(=O)c2n[nH]cc2NC(=O)c2cc3ccccn3n2)CC1 | 7.20 | 5.72 | 6.00
< 5 nM | 0.25 | 7.85 | – | CO[C@H]1CC[C@H](NC(=O)c2n[nH]cc2NC(=O)c2ccccc2F)CC1 | 7.70 | 6.40 | 6.00
